Tests used:
[1] = biological target: T1, Transient receptor potential cation channel subfamily V member 1 (Rattus norvegicus, UniProt O35433); assay: Antagonist activity at rat TRPV1 expressed in CHO cells assessed as inhibition of capsaicin-induced calcium influx; format: functional, cell-based
Procedure, shortened: (§1)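 CHO cells stably expressing rat TRPV1. Uptake of 45Ca2+ was triggered by capsaicin (500 nM) or by acid (pH 5), and test compounds were run over a concentration range. IC50 values are the mean ± SEM of at least two experiments, with triplicate wells at each concentration.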

[2] = Ratio of drug level in brain to plasma in Sprague-Dawley rat at 5 mg/kg, iv; format: ADME, organism-based; set-up: dose 5 mg/kg, route intravenous
Procedure, shortened: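 Male Sprague-Dawley rats received a single iv dose of 5 mg/kg as a solution in DMSO (n = 3). Plasma and nonperfused whole brain were collected 30 min after dosing. Total compound concentration was measured by HPLC and expressed as a brain-to-plasma ratio.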

[3] = biological target: T1, Transient receptor potential cation channel subfamily V member 1; assay: Antagonist activity at rat TRPV1 expressed in CHO cells assessed as inhibition of pH 5 acid-induced calcium influx; format: functional, cell-based; procedure, shortened: as §1
[4] = tested on: Blood; assay: Drug level in blood of Sprague-Dawley rat telemetry model at 10 mg/kg, po; format: ADME, organism-based; set-up: dose 10 mg/kg, route oral; settings: in vivo
[5] = tested on: Rattus norvegicus; assay: Inhibition of capsaicin-induced flinching in Sprague-Dawley rat at 3 mg/kg, po administered 1 hr before capsaicin challenge; format: functional
Procedure, shortened: (§2)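 Rats received the test compound orally, then capsaicin. In vivo on-target activity was scored as percent inhibition of the capsaicin-evoked flinching response.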

[6] = tested on: Rattus norvegicus; assay: Toxicity assessed as increase in body core temperature in Sprague-Dawley rat at 10 mg/kg, po by radiotelemetry relative to control; format: organism-based; set-up: dose 10 mg/kg, route oral; settings: in vivo
[7] = Drug level in blood of Sprague-Dawley rat with capsaicin-induced flinching at 3 mg/kg, po administered 1 hr before capsaicin challenge; format: ADME, organism-based; set-up: dose 3 mg/kg, route oral; settings: read-out: Drug uptake
[8] = Drug level in blood of Sprague-Dawley rat with capsaicin-induced flinching at 10 mg/kg, po administered 1 hr before capsaicin challenge; format: ADME, organism-based; set-up: dose 10 mg/kg, route oral; settings: read-out: Drug uptake
[9] = tested on: Rattus norvegicus; assay: Inhibition of capsaicin-induced flinching in Sprague-Dawley rat at 10 mg/kg, po administered 1 hr before capsaicin challenge; format: functional; procedure, shortened: as §2
[10] = biological target: T2, Transient receptor potential cation channel subfamily V member 1 (Homo sapiens, UniProt Q8NER1); assay: Antagonist activity at human TRPV1 assessed as inhibition of capsaicin-induced calcium influx; format: functional
[11] = tested on: Rattus norvegicus; assay: Inhibition of capsaicin-induced flinching in po dosed rat; format: functional, organism-based; procedure, shortened: as §2
[12] = biological target: T2, Transient receptor potential cation channel subfamily V member 1; assay: Antagonist activity at human TRPV1 assessed as inhibition of low pH-induced calcium influx; format: functional
[13] = tested on: Rattus norvegicus; assay: Toxicity assessed as increase in body temperature in Sprague-Dawley rat at 0.1 to 3 mg/kg, po after 60 mins; format: organism-based; set-up: dose 0.1-3 mg/kg, route oral; settings: in vivo, 1 h
Procedure, shortened: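 Rodents were dosed orally at 0.1–3 mg/kg. Body temperature was recorded 60 min after drug administration and compared across doses.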

[14] = tested on: Blood; assay: Drug level in blood of Sprague-Dawley rat telemetry model at 1 mg/kg, po; format: ADME, organism-based; set-up: dose 1 mg/kg, route oral; settings: in vivo
[15] = tested on: Rattus norvegicus; assay: Toxicity assessed as increase in body core temperature in Sprague-Dawley rat at 1 mg/kg, po by radiotelemetry relative to control; format: organism-based; set-up: dose 1 mg/kg, route oral; settings: in vivo
[16] = tested on: Rattus norvegicus; assay: Inhibition of capsaicin-induced flinching in Sprague-Dawley rat at 1 mg/kg, po administered 1 hr before capsaicin challenge; format: functional; procedure, shortened: as §2
[17] = tested on: Rattus norvegicus; assay: Inhibition of capsaicin-induced flinching in Sprague-Dawley rat at 0.3 mg/kg, po administered 1 hr before capsaicin challenge; format: functional; procedure, shortened: as §2
[18] = Drug level in blood of Sprague-Dawley rat with capsaicin-induced flinching at 0.3 mg/kg, po administered 1 hr before capsaicin challenge; format: ADME, organism-based; set-up: dose 0.3 mg/kg, route oral; settings: read-out: Drug uptake
[19] = Drug level in blood of Sprague-Dawley rat with capsaicin-induced flinching at 1 mg/kg, po administered 1 hr before capsaicin challenge; format: ADME, organism-based; set-up: dose 1 mg/kg, route oral; settings: read-out: Drug uptake
[20] = tested on: Rattus norvegicus; assay: Toxicity assessed as increase in body core temperature in Sprague-Dawley rat at 3 mg/kg, po by radiotelemetry relative to control; format: organism-based; set-up: dose 3 mg/kg, route oral; settings: in vivo
[21] = tested on: Blood; assay: Drug level in blood of Sprague-Dawley rat telemetry model at 3 mg/kg, po; format: ADME, organism-based; set-up: dose 3 mg/kg, route oral; settings: in vivo

T1 sequence (O35433 whole entry): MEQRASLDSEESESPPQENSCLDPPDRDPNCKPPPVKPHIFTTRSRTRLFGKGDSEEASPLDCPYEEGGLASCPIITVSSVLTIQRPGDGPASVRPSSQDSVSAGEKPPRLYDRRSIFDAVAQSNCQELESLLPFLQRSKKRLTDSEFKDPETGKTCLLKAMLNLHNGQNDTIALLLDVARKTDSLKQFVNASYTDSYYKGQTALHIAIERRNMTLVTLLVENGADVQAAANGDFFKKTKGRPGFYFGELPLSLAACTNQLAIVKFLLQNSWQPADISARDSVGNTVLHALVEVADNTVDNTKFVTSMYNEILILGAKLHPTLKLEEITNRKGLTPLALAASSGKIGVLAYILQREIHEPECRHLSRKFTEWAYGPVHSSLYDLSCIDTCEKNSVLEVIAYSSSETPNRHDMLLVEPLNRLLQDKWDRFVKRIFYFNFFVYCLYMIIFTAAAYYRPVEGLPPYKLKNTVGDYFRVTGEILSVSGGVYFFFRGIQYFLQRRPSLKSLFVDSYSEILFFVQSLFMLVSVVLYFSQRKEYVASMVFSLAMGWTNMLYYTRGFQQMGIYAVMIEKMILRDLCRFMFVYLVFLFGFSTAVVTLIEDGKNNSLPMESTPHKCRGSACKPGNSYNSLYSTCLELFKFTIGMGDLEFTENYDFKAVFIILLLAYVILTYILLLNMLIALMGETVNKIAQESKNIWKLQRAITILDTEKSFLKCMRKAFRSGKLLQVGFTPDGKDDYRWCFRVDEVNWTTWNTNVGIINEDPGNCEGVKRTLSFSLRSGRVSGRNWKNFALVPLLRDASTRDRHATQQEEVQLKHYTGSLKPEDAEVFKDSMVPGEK
T2 sequence (Q8NER1 whole entry): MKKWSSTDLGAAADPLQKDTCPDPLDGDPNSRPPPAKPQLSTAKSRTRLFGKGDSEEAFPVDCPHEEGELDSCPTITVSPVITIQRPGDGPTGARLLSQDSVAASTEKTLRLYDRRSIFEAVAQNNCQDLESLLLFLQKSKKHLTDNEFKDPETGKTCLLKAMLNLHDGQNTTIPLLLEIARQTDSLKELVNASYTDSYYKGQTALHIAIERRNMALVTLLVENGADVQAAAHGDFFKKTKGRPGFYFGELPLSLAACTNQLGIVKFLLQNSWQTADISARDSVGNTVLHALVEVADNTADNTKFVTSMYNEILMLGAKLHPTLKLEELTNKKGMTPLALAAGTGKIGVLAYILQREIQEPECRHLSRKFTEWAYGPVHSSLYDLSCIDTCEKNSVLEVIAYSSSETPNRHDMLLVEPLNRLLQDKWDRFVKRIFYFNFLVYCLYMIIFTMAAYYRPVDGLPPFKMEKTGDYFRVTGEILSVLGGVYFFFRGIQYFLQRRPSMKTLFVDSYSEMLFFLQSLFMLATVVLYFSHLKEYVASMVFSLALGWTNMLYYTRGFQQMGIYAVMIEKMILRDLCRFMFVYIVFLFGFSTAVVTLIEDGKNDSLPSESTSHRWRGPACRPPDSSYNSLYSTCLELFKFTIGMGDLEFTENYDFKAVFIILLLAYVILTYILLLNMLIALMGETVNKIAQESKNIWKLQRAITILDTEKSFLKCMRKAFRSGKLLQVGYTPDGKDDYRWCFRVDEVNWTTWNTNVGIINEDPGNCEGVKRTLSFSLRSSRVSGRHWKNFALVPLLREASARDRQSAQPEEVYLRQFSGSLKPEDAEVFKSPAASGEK

Structure (SMILES)	IC50 [1] [nM]	Kp [2]	IC50 [3] [nM]	further results
Nc1nc2c(Oc3cc(-c4ccc(C(F)(F)F)cc4NC(=O)c4ccccn4)ncn3)cccc2[nH]c1=O	0.7	0.21	0.7	
Nc1nc(C(F)(F)F)ccc1-c1cc(Oc2cccc3[nH]c(=O)c(N)nc23)ncn1	0.8	0.11	2.7	Drug uptake [4]: 1129.62 ng/mL; inhibition in vivo at 3 mg/kg [5]: 100%; Activity [6]: 1.1 °C; concentration at 1 h [7]: 252 ng/mL
Nc1nc2c(Oc3cc(-c4ccc(C(F)(F)F)cc4)ncn3)cccc2[nH]c1=O		0.4		
CC(O)CCNc1nc(Oc2cccc3[nH]c(=O)c(N)nc23)cc(-c2ccc(C(F)(F)F)cc2)n1 (configuration not stated)	16.1	0.03	8.7	concentration at 1 h [8]: 494 ng/mL; inhibition in vivo at 10 mg/kg [9]: 72%
Nc1nc2c(Oc3cc(-c4ccc(C(F)(F)F)nc4NCCN4CCOCC4)ncn3)cccc2[nH]c1=O	2.2	0.04	18.8	inhibition in vivo at 3 mg/kg [5]: 60%; concentration at 1 h [7]: 67.1 ng/mL
Nc1cc(C(F)(F)F)ccc1-c1cc(Oc2cccc3[nH]c(=O)c(N)nc23)ncn1	1.5	0.23	3.9	
COC[C@@H](C)Nc1nc(Oc2cccc3[nH]c(=O)c(N)nc23)cc(-c2ccc(C(F)(F)F)cc2)n1	0.3	0.15	0.3	
CC(=O)Nc1nc2c(Oc3cc(-c4ccc(C(F)(F)F)cc4N)ncn3)cccc2s1	15.9	0.93	3.6	
CC(=O)Nc1nc2c(Oc3cc(-c4ccc(C(F)(F)F)cc4)ncn3)cccc2s1 [AMG-517]				IC50 [10]: 0.8 nM; EC50 [11]: 0.33 mg/kg; IC50 [12]: 0.6 nM; Activity [13]: Active
Nc1nc(Oc2cccc3[nH]c(=O)c(N)nc23)cc(-c2ccc(C(F)(F)F)cc2)n1	3.7	0.07	2.6	
Nc1nc2c(Oc3cc(-c4ccc(C(F)(F)F)nc4N[C@@H]4CCOC4)ncn3)cccc2[nH]c1=O	1.1	0.09	0.8	inhibition in vivo at 3 mg/kg [5]: 30%; concentration at 1 h [7]: 32.8 ng/mL
CC(C)CN1CCCCC1CNc1nc(C(F)(F)F)ccc1-c1cc(Oc2cccc3[nH]c(=O)c(N)nc23)ncn1 (configuration not stated)	0.9	0.25	1.7	
COC[C@H](C)Nc1nc(Oc2cccc3[nH]c(=O)c(N)nc23)cc(-c2ccc(C(F)(F)F)cc2N)n1	3.8	0.07	2.7	Drug uptake [4]: 289.24 ng/mL; Activity [6]: 1.2 °C; concentration at 1 h [8]: 342 ng/mL; inhibition in vivo at 10 mg/kg [9]: 95%
Nc1nc(Oc2cccc3[nH]c(=O)c(N)nc23)cc(-c2ccc(C(F)(F)F)cc2N)n1	34.5	0.04	61.9	
Nc1nc2c(Oc3cc(-c4ccc(C(F)(F)F)cc4NC(=O)c4ccncc4)ncn3)cccc2[nH]c1=O	3.3	0.07	2.1	concentration at 1 h [8]: 0.82 ng/mL; inhibition in vivo at 10 mg/kg [9]: 50%
CC(=O)Nc1nc2c(Oc3cc(-c4ccc(C(F)(F)F)cc4NC(=O)NC(C)(C)C)ncn3)cccc2s1	2.4	0.19	6	
COC[C@H](C)Nc1nc(Oc2cccc3[nH]c(=O)c(N)nc23)cc(-c2ccc(C(F)(F)F)nc2N)n1	4.4	0.04	6.4	concentration at 1 h [8]: 5.48 ng/mL; inhibition in vivo at 10 mg/kg [9]: 23%
CC(C)(C)NC(=O)Nc1cc(C(F)(F)F)ccc1-c1cc(Oc2cccc3[nH]c(=O)c(N)nc23)ncn1	4.1	0.04	5.2	concentration at 1 h [8]: 196 ng/mL; inhibition in vivo at 10 mg/kg [9]: 43%
COCCNc1nc(Oc2cccc3[nH]c(=O)c(N)nc23)cc(-c2ccc(C(F)(F)F)cc2)n1	0.6	0.05	0.8	Drug uptake [14]: 100.29 ng/mL; Activity [15]: 0.7 °C; inhibition in vivo at 1 mg/kg [16]: 100%; inhibition in vivo at 0.3 mg/kg [17]: 93%; concentration at 1 h [18]: 24.9 ng/mL
COCCNc1nc(Oc2cccc3[nH]c(=O)c(N)nc23)cc(-c2ccc(C(F)(F)F)cc2N)n1	4.3	0.1	5.9	concentration at 1 h [8]: 298 ng/mL; inhibition in vivo at 10 mg/kg [9]: 71%
COC[C@H](C)Nc1nc(Oc2cccc3[nH]c(=O)c(N)nc23)cc(-c2ccc(C(F)(F)F)cc2)n1	0.8	0.19	1	
CC(Nc1nc(Oc2cccc3[nH]c(=O)c(N)nc23)cc(-c2ccc(C(F)(F)F)cc2)n1)c1ccccn1 (configuration not stated)	2.8	0.04	5.7	Drug uptake [4]: 241.9 ng/mL; Activity [6]: 0.5 °C; concentration at 1 h [8]: 267 ng/mL; inhibition in vivo at 10 mg/kg [9]: 94%
CC(=O)Nc1nc2c(Oc3cc(-c4ccc(C(F)(F)F)cc4)nc(N)n3)cccc2s1		0.44		
CC(C)(C)CN1CCCCC1CNc1nc(Oc2cccc3[nH]c(=O)c(N)nc23)cc(-c2ccc(C(F)(F)F)cc2)n1 (configuration not stated)	2	0.24	2.1	
COCCNc1nc(C(F)(F)F)ccc1-c1cc(Oc2cccc3[nH]c(=O)c(N)nc23)ncn1	0.7	0.04	1.3	concentration at 1 h [19]: 19 ng/mL; Activity [20]: 0.6 °C; Drug uptake [21]: 25.35 ng/mL; inhibition in vivo at 1 mg/kg [16]: 100%
